According to paper PMC3689578 (Integrative biology : quantitative biosciences from nano to …, 2012):
Like-named read-outs stand apart in the source and are kept apart here.

Key:
[1] = target: T1, Active thrombin in serum (Mus musculus, UniProt P19221)
[2] = target: T2, cathepsin G (Homo sapiens, UniProt P08311); assay: Enzyme cleavage by cathepsin G; format: biochemical; conditions: 5 μmol L^−1 peptide, 50 nmol L^−1 enzyme
T2 sequence (P08311 21-255): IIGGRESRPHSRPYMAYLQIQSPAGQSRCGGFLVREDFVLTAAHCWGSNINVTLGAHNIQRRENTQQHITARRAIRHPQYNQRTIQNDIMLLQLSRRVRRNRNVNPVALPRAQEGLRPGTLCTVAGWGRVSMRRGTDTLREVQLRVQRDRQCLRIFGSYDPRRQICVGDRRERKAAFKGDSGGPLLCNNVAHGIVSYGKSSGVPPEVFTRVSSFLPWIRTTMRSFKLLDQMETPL

[3] = test system: clots at the end of the amputated tail tips; assay: In vivo clot imaging after tail amputation; design: species or system wildtype FVB mice; conditions: 10 nanomoles iv, 24 hours, p = 0.045
Summary of the method: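 Wildtype FVB mouse tails clipped 2.5 mm from the tip. 20 min later, 10 nanomoles cleavable or control probe given i.v. At 24 h, under ketamine/midazolam (80, 5 mg kg−1), tail-tip clots imaged by fluorescence dissecting microscope (ex 620/60, em 700/75). Intensity quantified from images.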

[4] = test system: atherosclerotic plaques; assay: Distribution of fluorescence within sectioned plaques; format: in vivo, LDLR−/− mice; conditions: 15 plaques, n = 5 mice, p = 0.023 paired t-test
[5] = test system: atherosclerotic plaques; assay: Imaging of carotid plaques after co-injection of two probes; format: in vivo, LDLR−/− mice; conditions: rhodamine-labelled DPRSFL–ACPP, two animals
Summary of the method: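 LDLR−/− mice (C57BL/6 background) fed 0.5% cholesterol diet for 1–2 years, given rhodamine-labelled test probe plus Cy5-labelled MMP-cleavable probe intravenously. At 6 h, under anaesthesia, the carotid was exposed and imaged by fluorescence dissecting microscope. Carotid bifurcation and aortic arch imaged postmortem (rhodamine ex 560/25, em 607/36; Cy5 ex 620/60, em 700/75). Tissue then frozen for histology.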

[6] = target: plasmin (Homo sapiens, UniProt P00747); assay: Enzyme cleavage by plasmin; format: biochemical; conditions: 5 μmol L^−1 peptide, 50 nmol L^−1 enzyme
[7] = test system: trypsin; assay: Enzyme cleavage by trypsin; format: biochemical; conditions: 5 μmol L^−1 peptide, 50 nmol L^−1 enzyme
[8] = test system: human atheromas; assay: Ex vivo incubation of human carotid endarterectomy specimens
Summary of the method: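 Fresh carotid endarterectomy specimens from five patients, held on ice, embedded in 0.5% agarose, cut into 2 mm slices. Slices from the same specimen incubated 1 h in 10 μmol L−1 Cy5-labelled cleavable or control probe; two sections also with 110 or 220 μmol L−1 argatroban. Fluorescence measured on cryosections, background-subtracted. Slices homogenised in SDS sample buffer, centrifuged, supernatant run on gel. Paired t-test.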

[9] = target: factor XIa (Homo sapiens, UniProt P03951); assay: Enzyme cleavage by factor XIa; format: biochemical; conditions: 5 μmol L^−1 peptide, 50 nmol L^−1 enzyme
[10] = target: T3, factor VIIa (Homo sapiens, UniProt P08709); assay: Enzyme cleavage by factor VIIa; format: biochemical; conditions: 5 μmol L^−1 peptide, 50 nmol L^−1 enzyme
T3 sequence (P08709 213-466 limits assumed): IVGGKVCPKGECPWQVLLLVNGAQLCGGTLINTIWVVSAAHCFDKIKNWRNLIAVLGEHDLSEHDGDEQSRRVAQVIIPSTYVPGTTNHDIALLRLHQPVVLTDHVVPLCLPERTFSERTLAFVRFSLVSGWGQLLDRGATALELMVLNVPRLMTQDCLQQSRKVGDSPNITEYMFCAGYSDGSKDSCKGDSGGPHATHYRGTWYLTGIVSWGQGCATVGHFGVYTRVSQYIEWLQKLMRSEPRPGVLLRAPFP
T3 sequence (P08709 61-212 limits assumed): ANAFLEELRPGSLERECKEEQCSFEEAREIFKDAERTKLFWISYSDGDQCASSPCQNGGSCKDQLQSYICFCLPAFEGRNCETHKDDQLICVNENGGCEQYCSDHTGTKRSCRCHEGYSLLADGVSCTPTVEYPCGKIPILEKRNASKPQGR

[11] = test system: atherosclerotic plaques; assay: Aorta and plaque fluorescence sorted by histologic group; format: in vivo, mice
[12] = target: T4, factor XIIa (Homo sapiens, UniProt P00748); assay: Enzyme cleavage by factor XIIa; format: biochemical; conditions: 5 μmol L^−1 peptide, 50 nmol L^−1 enzyme
T4 sequence (P00748 373-615 limits assumed): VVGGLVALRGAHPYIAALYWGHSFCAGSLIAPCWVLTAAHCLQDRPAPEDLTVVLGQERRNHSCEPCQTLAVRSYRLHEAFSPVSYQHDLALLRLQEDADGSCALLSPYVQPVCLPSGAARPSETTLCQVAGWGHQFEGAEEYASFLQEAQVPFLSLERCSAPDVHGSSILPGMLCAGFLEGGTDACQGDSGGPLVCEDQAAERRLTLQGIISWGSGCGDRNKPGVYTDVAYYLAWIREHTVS

[13] = test system: chymotrypsin; assay: Enzyme cleavage by chymotrypsin; format: biochemical; conditions: 5 μmol L^−1 peptide, 50 nmol L^−1 enzyme
[14] = target: activated protein C (APC) (Homo sapiens, UniProt P04070); assay: Enzyme cleavage by activated protein C; format: biochemical; conditions: 5 μmol L^−1 peptide, 50 nmol L^−1 enzyme
[15] = target: T5, thrombin (Homo sapiens, UniProt P00734); assay: Determination of kcat/Km with thrombin; format: biochemical
Summary of the method: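 Thrombin at 50 nmol L−1 with seven substrate concentrations from 1 to 30 μmol L−1, sampled at 5, 15, 30 and 60 min. Reactions stopped with SDS sample buffer and run on tricine gels. Percent cleavage = (lower band − background)/(lower + upper band − 2×background), uncleaved-substrate value subtracted. Percent × starting concentration gives product. Velocity is the slope of the linear product-versus-time segment. Km and kcat come from the Lineweaver–Burke intercept and slope.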

[16] = target: T6, neutrophil elastase (Homo sapiens, UniProt P08246); assay: Enzyme cleavage by neutrophil elastase; format: biochemical; conditions: 5 μmol L^−1 peptide, 50 nmol L^−1 enzyme
T6 sequence (P08246 30-267): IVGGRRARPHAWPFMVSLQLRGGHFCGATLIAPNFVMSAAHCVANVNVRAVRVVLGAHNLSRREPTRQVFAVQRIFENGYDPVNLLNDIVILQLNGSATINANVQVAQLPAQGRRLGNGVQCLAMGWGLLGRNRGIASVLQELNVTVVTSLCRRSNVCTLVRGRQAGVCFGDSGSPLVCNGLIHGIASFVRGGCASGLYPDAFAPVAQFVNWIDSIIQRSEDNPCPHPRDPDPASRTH

[17] = design: species or system mice; conditions: mouse, in vivo, iv
[18] = target: T5, thrombin; assay: Enzyme cleavage by purified thrombin; format: biochemical
[19] = target: factor Xa (Bos taurus, UniProt P00743); assay: Enzyme cleavage by factor Xa; format: biochemical; conditions: 5 μmol L^−1 peptide, 50 nmol L^−1 enzyme
[20] = target: T1, Active thrombin in serum; assay: biochemical; conditions: read-out: inhibition of DPRSFL–ACPP proteolysis by serum
[21] = target: T5, thrombin; conditions: thrombin activity on native receptor; cited from earlier work
[22] = 50 nmol L^−1 thrombin, 1 to 30 μmol L^−1 peptide, 5-60 min, gel read-out

factor Xa, sequence (P00743 234-492 limits assumed): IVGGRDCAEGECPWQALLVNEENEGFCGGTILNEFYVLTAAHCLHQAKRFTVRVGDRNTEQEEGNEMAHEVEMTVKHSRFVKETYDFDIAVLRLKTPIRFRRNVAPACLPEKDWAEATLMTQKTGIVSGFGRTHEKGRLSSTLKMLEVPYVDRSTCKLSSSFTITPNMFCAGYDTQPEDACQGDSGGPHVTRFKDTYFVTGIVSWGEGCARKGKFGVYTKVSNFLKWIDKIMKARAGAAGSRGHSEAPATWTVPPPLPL
factor Xa, sequence (P00743 41-180 limits assumed): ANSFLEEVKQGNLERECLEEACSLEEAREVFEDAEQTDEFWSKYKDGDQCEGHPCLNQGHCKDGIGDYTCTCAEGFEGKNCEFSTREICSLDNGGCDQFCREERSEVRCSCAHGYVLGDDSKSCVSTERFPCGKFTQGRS
factor XIa, sequence (P03951 388-625 limits assumed): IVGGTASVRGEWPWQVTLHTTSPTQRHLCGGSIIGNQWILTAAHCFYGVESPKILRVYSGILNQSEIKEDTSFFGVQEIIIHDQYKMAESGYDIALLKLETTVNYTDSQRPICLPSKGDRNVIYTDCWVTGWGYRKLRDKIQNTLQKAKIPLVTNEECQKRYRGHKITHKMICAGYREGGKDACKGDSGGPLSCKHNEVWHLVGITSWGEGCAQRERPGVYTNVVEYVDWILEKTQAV
factor XIa, sequence (P03951 19-387 limits assumed): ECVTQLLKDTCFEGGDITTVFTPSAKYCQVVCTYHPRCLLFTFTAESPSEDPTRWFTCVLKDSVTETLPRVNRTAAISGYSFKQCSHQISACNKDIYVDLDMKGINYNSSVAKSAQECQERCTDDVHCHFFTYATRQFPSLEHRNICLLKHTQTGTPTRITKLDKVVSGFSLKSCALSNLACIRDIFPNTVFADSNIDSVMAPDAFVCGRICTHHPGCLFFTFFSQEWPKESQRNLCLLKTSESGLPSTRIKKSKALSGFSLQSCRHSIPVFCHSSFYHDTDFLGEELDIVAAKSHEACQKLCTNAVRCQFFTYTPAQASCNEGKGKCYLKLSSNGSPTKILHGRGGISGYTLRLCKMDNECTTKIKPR
plasmin, sequence (P00747 581-810 limits assumed, species assumed): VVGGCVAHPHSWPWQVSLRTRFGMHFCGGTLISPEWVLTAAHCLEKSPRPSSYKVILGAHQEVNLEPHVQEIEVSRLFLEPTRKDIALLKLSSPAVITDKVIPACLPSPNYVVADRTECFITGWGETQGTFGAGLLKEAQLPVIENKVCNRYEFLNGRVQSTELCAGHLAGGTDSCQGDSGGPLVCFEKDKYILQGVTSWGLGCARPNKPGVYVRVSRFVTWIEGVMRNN
plasmin, sequence (P00747 97-580 limits assumed, species assumed): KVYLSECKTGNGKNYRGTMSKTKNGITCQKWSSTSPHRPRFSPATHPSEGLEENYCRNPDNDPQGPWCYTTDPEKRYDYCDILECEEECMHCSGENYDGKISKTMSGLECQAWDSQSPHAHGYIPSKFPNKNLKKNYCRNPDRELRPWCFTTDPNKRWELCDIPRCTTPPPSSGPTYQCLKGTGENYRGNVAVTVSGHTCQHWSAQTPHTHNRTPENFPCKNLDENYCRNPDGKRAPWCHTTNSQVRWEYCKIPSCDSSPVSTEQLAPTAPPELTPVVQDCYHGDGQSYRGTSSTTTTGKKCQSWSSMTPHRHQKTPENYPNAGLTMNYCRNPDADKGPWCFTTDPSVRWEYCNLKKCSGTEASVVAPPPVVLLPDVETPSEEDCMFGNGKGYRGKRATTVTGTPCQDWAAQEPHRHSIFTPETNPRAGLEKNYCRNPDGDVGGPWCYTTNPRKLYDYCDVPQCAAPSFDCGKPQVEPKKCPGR
activated protein C (APC), sequence (P04070 212-461 limits assumed): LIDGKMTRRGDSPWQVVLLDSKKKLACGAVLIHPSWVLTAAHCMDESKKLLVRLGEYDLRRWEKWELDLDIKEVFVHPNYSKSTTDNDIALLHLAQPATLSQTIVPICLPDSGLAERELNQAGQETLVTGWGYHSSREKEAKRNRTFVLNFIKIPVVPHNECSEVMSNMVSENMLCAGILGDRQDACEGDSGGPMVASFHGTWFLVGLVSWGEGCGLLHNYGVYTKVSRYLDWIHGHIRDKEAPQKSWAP
activated protein C (APC), sequence (P04070 43-197 limits assumed): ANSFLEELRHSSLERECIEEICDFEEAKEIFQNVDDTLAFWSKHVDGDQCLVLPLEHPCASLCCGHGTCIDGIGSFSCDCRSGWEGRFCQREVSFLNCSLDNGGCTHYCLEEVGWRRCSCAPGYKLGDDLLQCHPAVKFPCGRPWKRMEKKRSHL

For “Suc-e8-O-DPRSFL-r9-c(Cy5 or rhodamine)-CONH2 [DPRSFL–ACPP]”, the cleavage by serum [1] was “rapidly cleaved”, the “cleavage by cathepsin G” value [2] was “no cleavage” and the “fold increase in clot fluorescence intensity compared to mPEG–ACPP” value [3] was 2.4 fold. For the same molecule, the “uptake in hypocellular (DAPI poor) region versus cellular rich exterior” value [4] was “statistically greater”, the “uptake relative to co-injected Cy5–PLGLAG–ACPP within the same plaques” value [5] was “much higher” and the cleavage by plasmin [6] was “able to cleave”. For the same molecule, the cleavage by trypsin [7] was “able to cleave”, the “greater cleavage product retained compared to control ACPP” value ([8]; freshly resected human atheromas bathed in probe) was 63% and the “cleavage by human atheromas (gel electrophoresis of homogenates)” value ([8]; slices homogenized in SDS sample buffer after incubation) was “cleaved”. For the same molecule, the “cleavage by factor XIa” value [9] was “no cleavage”, the “cleavage by factor VIIa” value [10] was “no cleavage” and the “fluorescence intensity of individual plaques, Group 2” value ([11]; n = 3, p = 0.007 vs Group 1) was 43.7 ± 7.5. The “whole aorta fluorescence per pixel, Group 2 (more advanced plaques)” value ([11]; n = 4, p = 0.02 vs Group 1) was 24.4 ± 3.6, the “fluorescence intensity of individual plaques, Group 1” value ([11]; n = 11) was 17.0 ± 9.3 and the “whole aorta fluorescence per pixel, Group 1 (less advanced plaques)” value ([11]; n=12) was 7.8 ± 3.0. The “cleavage by factor XIIa” value [12] was “no cleavage”, the cleavage by chymotrypsin [13] was “able to cleave” and the “cleavage by APC” value [14] was “no cleavage”. The Km [15, 22] was 15 µM, the kcat [15, 22] was 0.3 s⁻¹ and the kcat/Km ([15]; from kcat and Km) was 21000 M⁻¹ s⁻¹. For the same molecule, the “cleavage by neutrophil elastase” value [16] was “no cleavage”, the whole blood half-life [17] was 17 ± 5 min and the “cleavage by purified thrombin” value ([18]; 5 μmol L^−1 peptide, 50 nM thrombin, 20 min, 37 °C, triplicate) was “efficiently cleaved”. The “cleavage by factor Xa” value [19] was “able to cleave”.

For `CC1CNc2c(cccc2S(=O)(=O)N[C@@H](CCCNC(=N)N)C(=O)N2CC[C@@H](C)C[C@@H]2C(=O)O)C1` (some centres unmarked) [argatroban, reference compound], the “reduction in fluorescence intensity relative to DPRSFL–ACPP alone” value ([8]; 110 or 220 μmol L^−1 argatroban, two atheroma specimens) was 76.6 ± 13.4%, the inhibition at 4 µg/mL ([18]; read-out: inhibition of DPRSFL–ACPP cleavage by thrombin) was > 90% and the inhibition at 4 µg/mL [20] was > 90%.

B1: native PAR-1 receptor: native proteinase activated receptor 1, thrombin substrate (protein, UniProt P25116 42-425, looked up)
Proteinase-activated receptor …: SFLLRNPNDKYEPFWEDEEKNESGLTEYRLVSINKSSPLQKQLPAFISEDASGYLTSSWLTLFVPSVYTGVFVVSLPLNIMAIVVFILKMKVKKPAVVYMLHLATADVLFVSVLPFKISYYFSGSDWQFGSELCRFVTAAFYCNMYASILLMTVISIDRFLAVVYPMQSLSWRTLGRASFTCLAIWALAIAGVVPLLLKEQTIQVPGLNITTCHDVLNETLLEGYYAYYFSAFSAVFFFVPLIISTVCYVSIIRCLSSSAVANRSKKSRALFLSAAVFCIFIICFGPTNVLLIAHYSFLSHTSTTEAAYFAYLLCVCVSSISCCIDPLIYYYASSECQRYVYSILCCKESSDPSSYNSSGQLMASKMDTCSSNLNNSIYKKLLT
In the case of B1, the kcat/Km [21] is given as 7.6e+06 M⁻¹ s⁻¹.
